Compound activity deposited in PubChem BioAssay by several laboratories.
Only some compounds are listed: those with a hit (about 2.9% of all), similar ones and a draw of the others.
Runt-SMMHC FRET – inhibitors of RUNX1 Runt–CBFb-SMMHC binding, primary screen, biochemical, FRET, Cerulean-Runt, Venus-CBFb-SMMHC, uHTS. inhibition, % at 20 µM. hit rate 0.74% among 220,000. Runt-related transcription factor 1 (Homo sapiens) + Core-binding factor subunit beta …. Cerulean-Runt/Venus-CBFb-SMMHC FRET ratio 530/480, 1 h;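 active = mean inhibition across duplicate retests at 20 µM reaching about 50%, limit read from the data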;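 note: 0% = DMSO wells and 100% = wells with excess untagged CBFb-SMMHC; inhibitors lower the FRET ratio by blocking Runt binding to CBFb-SMMHC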
Wee1 degr inh – Wee1 degradation inhibitors, primary screen, cell-based, HeLa, Wee1K328M-luciferase, luminescence; HeLa Luc-Wee1K328M stability; 100% = proteasome inhibitor MG132 effect; reporter increase, % at 5 µM; hit rate 1.2% among 220,000; Wee1-like protein kinase (Homo sapiens), P30291; AID 1321, 2008;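 active = activation above the mean of all tested compounds plus 3 SD, set per screening run, cut at about 8.8% in these data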;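 note: cells exposed to compound for 20 h before luminescence read; 0% = DMSO alone and 100% = MG132 at 30 µM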
Target sequence (P30291 whole entry K328M): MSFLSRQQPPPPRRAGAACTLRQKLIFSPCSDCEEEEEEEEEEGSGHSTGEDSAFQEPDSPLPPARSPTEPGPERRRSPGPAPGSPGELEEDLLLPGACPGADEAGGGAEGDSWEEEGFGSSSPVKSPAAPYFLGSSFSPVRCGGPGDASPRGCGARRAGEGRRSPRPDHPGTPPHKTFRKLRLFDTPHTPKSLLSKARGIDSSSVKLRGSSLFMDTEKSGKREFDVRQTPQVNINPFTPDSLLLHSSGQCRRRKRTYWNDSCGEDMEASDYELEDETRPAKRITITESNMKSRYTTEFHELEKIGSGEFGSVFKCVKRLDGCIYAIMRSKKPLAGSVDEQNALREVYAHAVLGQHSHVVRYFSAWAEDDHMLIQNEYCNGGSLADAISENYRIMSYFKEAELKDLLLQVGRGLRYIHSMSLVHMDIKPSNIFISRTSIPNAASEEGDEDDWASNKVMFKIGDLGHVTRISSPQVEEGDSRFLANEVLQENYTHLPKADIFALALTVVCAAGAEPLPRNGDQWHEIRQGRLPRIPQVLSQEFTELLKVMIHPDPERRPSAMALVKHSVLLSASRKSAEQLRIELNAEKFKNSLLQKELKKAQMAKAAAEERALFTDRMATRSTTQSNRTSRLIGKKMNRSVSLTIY
AI-2 QS modul – Vibrio harveyi AI-2 quorum sensing modulators, primary screen, JMH597 strain, luminescence/OD600 ratio; Vibrio harveyi JMH597 AI-2 luminescence/OD600 ratio, 9 h; active compounds read low; strain lacks LuxN and CqsS sensors; 0 = neutral-control median; activity change, % at 7.5 µM; hit rate 0.4% among 300,000; AID 2094, 2009; in the data active = activity change below about -75%, passing the limit was not always enough; inconclusive = no clear call, values can overlap the other calls;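 note: luminescence divided by OD600 gain over 9 h not by final OD600 alone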
Runt-CBFb FRET – inhibitors of RUNX1 Runt–CBFb binding, primary screen, biochemical, FRET, Cerulean-Runt, Venus-CBFb, uHTS. Runt-related transcription factor 1 (Homo sapiens) + Core-binding factor subunit beta …. Cerulean-Runt/Venus-CBFb FRET ratio 530/480, 1 h. inhibition, % at 20 µM. hit rate 0.46% among 220,000;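 active = inhibition over about 50% at 20 µM in the single-dose screen, limit read from the data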;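 note: 0% = DMSO wells and 100% = excess unlabeled CBFb competitor control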
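Assay system: Cerulean-Runt domain fusion protein, energy donor; Signal: fluorescence energy transfer, 422 nm excitation, 530/480 nm emission; Timing: 1 h compound exposure, room temperature; Control set: unlabeled CBFb; Medium: Tris buffer pH 7.5 with salts and BSA; Compound: single test concentration of 20 µM, 1% DMSO final; Probe or stimulus: Venus-CBFb 100 nM.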
proKLK7 act – proKLK7 zymogen activators, primary screen, biochemical, fluorescence intensity | activation, % at 7 µM | purified proKLK7, EDANS-DABCYL substrate fluorescence; 100% is mature enzyme control, 0% vehicle | hit rate 0.9% among 370,000 | Kallikrein-7 (Homo sapiens), P49862;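 active = activation above the mean of all tested compounds plus 3 SD, computed per campaign excluding outliers beyond control limits, cut at about 13% in these data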
RanGTP-Imp inh – inhibitors of RanGTP-importin-beta interaction, primary screen, biochemical, FRET, CFP-Ran, YFP-importin-beta, homogeneous. Ran GTPase (GTP-bound) - importin-beta complex. cell-free CFP-Ran/YFP-importin-beta FRET ratio. inhibition, % (test concentration not listed). hit rate 1.1% among 300,000. AID 2216, 2009;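 active = more than half of the replicate wells show a fall in the fluorescence ratio signal beyond about 16%, limit read from the data, passing the limit was not always enough; inconclusive = exactly half of the replicate wells pass the set limit; inactive = fewer than half of replicates pass the limit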;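 note: 0% = DMSO wells and 100% = Ran loaded with GDP instead of GTP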
An asterisk follows results filed as active; ? = inconclusive; . = no result given.

SMILES	Runt-SMMHC FRET	Wee1 degr inh	AI-2 QS modul	Runt-CBFb FRET	proKLK7 act	RanGTP-Imp inh
CC(/C=N/NC(=O)Cc1cccs1)=C\c1ccco1	-6	1	13	0	0	-5
Cc1cc2oc(=O)cc(CSc3nc(N)cc(N)n3)c2cc1C(C)C	-1	0	14	-4	0	?
Cc1cccc2cc3c(NC(=O)C(C)C)nn(C)c3nc12	22	6	29	14	0	47*
Cn1c2c(c(=O)n(C)c1=O)C(c1cccc(Br)c1)C1C(=O)c3ccccc3C1=N2 (configuration not stated)	.	-1	.	.	.	.
CCOC(=O)/C(C#N)=C/c1c(N2CCN(CC)CC2)nc2c(C)cccn2c1=O	.	.	6	.	1	99*
CCCCCc1ccc(C2=NNC(=O)CC2)cc1	.	.	-89*	.	0	8
CCOc1ccc(C2C(C#N)=C(N)SC(N)=C2C#N)cc1OC	-7	5	20	6	.	26*
Nc1cc(N)nc(SCc2cc(=O)oc3cc4c(cc23)CCC4)n1	-2	-2	19	0	0	31*
CCOC(=O)Cc1c(C)nc2c(-c3cccc(Br)c3)cnn2c1C	-5	10*	38	-3	-1	3
COC(=O)[C@]12CCCCC=C1N(Cc1cccc3ccccc13)C(=O)[C@H](CC(=O)NCCC(C)C)C2	.	.	.	.	0	.
CN(C)c1ccc(/C=C(\C#N)C(=O)c2ccccc2)cc1	-1	9.3*	25	-45	0	-16
COC(=O)C1=COC(C)C2CN3CCc4c([nH]c5ccccc45)C3CC12 (configuration not stated)	46	-1	36	11	3	122*
Cc1ccccc1C(=O)N[C@H](C(=O)N1CCC[C@H]1C(=O)NC1CCCC1)c1ccccc1	.	.	.	.	0	.
CC1CCN(C(=O)c2cc(-c3ccc(Cl)c(Cl)c3)on2)CC1	-3	-1	-80*	-6	-1	2
Cc1ncc(CO)c(/C=N/NC(=O)c2cc3c(s2)CCCC3)c1O	92*	0	43	32	-39	50*
Cc1ccc(-c2csc(NC(=O)c3ccc(C)o3)n2)cc1	0	1	0	-2	0	2
C[n+]1cccc(C(=O)NNC(=O)C23CC4CC(CC(C4)C2)C3)c1	3	-3	12	-1	1	-1
c1ccc(-c2nnc(SCC3CCCO3)nc2-c2ccccc2)cc1 (configuration not stated)	-4	6	-3	-2	0	26*
Cn1c(NC(=O)c2cc(-c3ccc4c(c3)OCO4)nc3ccccc23)cc(=O)n(C)c1=O	5	1	22	62*	0	-2
COc1cc(NC(=O)c2cc(Cl)nnc2Cl)cc(OC)c1OC	-3	10*	13	1	-1	2
O=C(Nc1ccc2c(c1)OCCO2)C1c2ccccc2OCC(=O)N1Cc1cccnc1 (configuration not stated)	.	.	.	.	0	.
O=C(N/N=C/c1ccccn1)NC12CC3CC(CC(C3)C1)C2	-6	10.0*	7	2	0	-3
CCN1CCN(c2nc3c(C)cccn3c(=O)c2/C=C(\C#N)C(=O)NC)CC1	.	.	14	.	3	-58
Cc1ccc2c(c1)-c1c(cnn1CC(=O)NCCc1ccccc1F)CO2	.	.	.	.	0	.
CCN(Cc1cc(OC)c(OC)c(OC)c1)S(=O)(=O)c1ccccc1Br	.	.	.	.	1	.
SMILES	Runt-SMMHC FRET	Wee1 degr inh	AI-2 QS modul	Runt-CBFb FRET	proKLK7 act	RanGTP-Imp inh
CC1CCN(C(=O)CSc2nnc(-c3cc4ccccc4cc3O)n2Cc2ccco2)CC1	24	2	10	26	-1	39*
CC1CCN(c2ccccc2NC(=O)c2ccc(F)cc2)CC1	-3	9.5*	45	-1	0	1
CCOc1ccc(C(=O)NN2C(=S)NC(C)(C)C=C2C)cc1	0	-3	24	2	1	0
Cc1ccc(C(C)C)c(OCC(=O)N/N=C/C2CCCCC2)c1	-1	9.2*	18	-5	0	1
O=C(c1ccccc1)N1CCC2CCN(CCc3ccccc3)CC21 (configuration not stated)	.	.	.	.	0	.
Cc1cccn2c(=O)c(/C=C(\C#N)C(=O)NCc3ccco3)c(N3CCOCC3)nc12	10	-2	28	78*	1	3
CC(C)(C)OC(=O)NCCc1nnc(S(=O)(=O)Cc2ccc(Cl)cc2Cl)o1	-3	-2	-89*	-7	0	6
O=C(c1ccccc1)c1ccc2ccccc2n1	0	-1	6	-2	-1	-2
CC(C)(C)NC(=O)c1cc(-c2ccc3c(c2)OCO3)nc2ccccc12	.	.	12	.	0	-1
CN(C)c1ccc(/C=C(\C#N)c2ccccc2)cc1	-2	16*	.	0	.	.
Cc1cccn2c(=O)c(/C=C(\C#N)C(=O)NCc3ccccc3)c(N3CCC(C(N)=O)CC3)nc12	89*	4	23	148*	-1	3
C=CCNC(=O)/C(C#N)=C/c1c(N2CC(C)OC(C)C2)nc2ccccn2c1=O (configuration not stated)	77*	1	8	4	5	42*
O=c1cc(CN2CCN(Cc3ccccc3)CC2)c2cc3c(cc2o1)CCC3	81*	-1	6	2	0	-1
CC(C)c1[nH]nc2c1C(c1cccc(C(F)(F)F)c1)NC2=O (configuration not stated)	.	.	.	.	-1	.
CC1(C)CC(NNCCC#N)=CC(=[N+]2CCCC2)C1	2	-1	2	3	0	19*
O=C(COc1cc2oc(=O)c3c(c2cc1Cl)CCC3)NCCN1CCOCC1	.	.	9	.	0	4
COc1ccc(C(=O)CSc2nnc(-c3cc4ccccc4cc3O)n2Cc2ccco2)cc1	6	-2	31	20	1	-4
CCCCCSc1nc(O)cc(=O)[nH]1	2	-2	24	1	-1	0
CC(C)(C)C(=O)NC(=S)NCc1ccccc1	2	2	8	-2	0	0
O=C1NC(=O)C(=C2CCOC2=O)N1	.	.	.	.	0	.
CC(=O)N(/C=C1\SC(=S)N(c2ccccc2)C1=O)c1ccccc1	4	10*	9	0	0	-4
CCn1c2c(n(C(C)=O)c1=O)C[C@@H](c1ccccc1)[C@@H](C)[C@@H](C(=O)N1CCCC1)C2	.	.	.	.	0	.
